From PMC3143253 (Journal of molecular biology, 2011)
“Also recorded” adds a separate entry of the source. Values belong to the compound of their own block, whether it stands above or below them. No end group written: not given here. *: point of attachment. X1 = CN(C)c1ccc2c(-c3ccc(N4C(=O)CC(*)C4=O)cc3C(=O)[O-])c3ccc(N(C)C)cc3[o+]c2c1

Columns and labels:
CaM [1] = biological target: T1, CaM (Homo sapiens, UniProt P0DP23); assay: CaM titration to TMR-CLS liposomes, TMR fluorescence; assay type: binding; conditions: pH 7.4; for association with CaM in 15% POPS liposomes: 15% POPS / 85% POPC liposomes, absence and presence of calcium
Collisional fluorescence = assay type: binding; conditions: pH 7.4
[2] = biological target: CaM (I-CaM, IAEDANS-labeled CaM-K75C) (Homo sapiens, UniProt P0DP23, K76C); assay: I-CaM fluorescence titration of water-soluble peptides; assay type: binding; conditions: 0.1 mM CaCl2 versus 0.3 mM EDTA
CaM [3] = biological target: T1, CaM; assay: Isothermal titration calorimetry; assay type: binding; conditions: 10 mM MOPS, 2 mM CaCl2, 100 mM NaCl, pH 7.4, 30 °C
[4] = test system: D/A-CaM (donor/acceptor-labeled CaM); assay: FRET measurements using D/A-CaM; assay type: binding; conditions: compared with CaMKII-derived peptide; calcium-containing buffer, pH 7.4
[5] = test system: 15N-labeled Ca^2+-loaded CaM; assay: 1H,15N-HSQC NMR titration of 15N-labeled CaM; assay type: binding; conditions: Ca^2+-CaM, 310 K
Solubility = assay type: physicochemical
[6] = cited from earlier work
I-CaM = I-CaM (Homo sapiens, UniProt P0DP23, K76C); assay: I-CaM titration to CLS liposomes, Trp315 to IAEDANS energy transfer; assay type: binding
Outline: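 Unlabelled CLS (30 nM) in liposomes was titrated with IAEDANS-labelled cysteine-mutant CaM. Its concentration came from IAEDANS absorbance. Buffer was 10 mM MOPS, 100 mM NaCl, pH 7.4, with 0.3 mM EDTA or 1 mM CaCl2, at 20 °C. Excitation was 295 nm, and Trp quenching was read at 333 nm. Spectra were averaged over 3 scans and corrected with empty liposomes. Kd came from a hyperbolic fit.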

[7] = Far-UV CD spectroscopy in liposomes; assay type: physicochemical; conditions: 1 mM MOPS, pH 7.4, 20 °C
Outline: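 CLS reconstituted into large unilamellar vesicles (extruded, 400-nm filter) at about 10 μM in 1 mM MOPS, pH 7.4. Far-UV spectra (190–260 nm) were taken in a 0.1-cm cuvette at 20 °C with 0.2 nm steps and 10 scans each, corrected against empty liposomes. CLS content was measured by Trp emission after dissolving in 2% SDS, against a standard curve.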

CaM [8] = biological target: T1, CaM; assay: Overall affinity of CaM for L-selectin cytoplasmic domain; assay type: binding; conditions: phosphatidylserine content mimics that in the inner leaflet of the cell plasma membrane

Compound: KLDKSFSMIKEGDYNPLFIPVAVMVTAFSGLAFIIWLARRLKKGKKSKRC(X1)MNDPY [TMR-CLS]
association with CaM in 15% POPS liposomes (CaM [1]): does not bind
change in TMR fluorescence emission on addition of CaM (CaM [1]; 15% POPS liposomes, up to 10 μM CaM, 10 mM MOPS, 100 mM NaCl, 1 mM EDTA or 0.1 mM CaCl2): little change in TMR fluorescence emission
effect of NaNO3 on TMR fluorescence (15% POPS versus POPC liposomes) (Collisional fluorescence; 150 mM NaI, increasing NaNO3, 10 mM MOPS, ex 542 nm, em 575 nm): quenched more significantly in 15% POPS liposomes compared to POPC liposomes

N (stoichiometry of binding) (CaM [3]; ARR18 316 μM in 10 μl increments into 27.6 μM CaM, one-site model): 0.92±0.05
ΔH (enthalpy change per mole of ligand) (CaM [3]; ARR18 316 μM into 27.6 μM CaM, one-site model): -0.77 ± 0.07 kcal/mol
ΔS (entropy change) (CaM [3]; derived from Ka and ΔH): 21.7 cal/mol·K
Compound: ARRLKKGKKSKRSMNDPY [ARR18]
effect of calcium on association with CaM [2]: calcium does not influence the association of CaM with ARR18
conformation of bound CaM [4]: much more extended conformation
CaM lobes bound ([5]; 10 mM MOPS, 100 mM NaCl, 5 mM CaCl2, pH 6.3): binds to both the N- and C-lobes of Ca^2+-CaM
nature of the binary complex ([5]; saturating concentrations of ARR18, pH 6.3): dynamic and exist as an ensemble of interconverting conformers
solubility in water / aqueous solutions (Solubility): soluble in water up to millimolar concentration

Compound: NCCCCCCNS(=O)(=O)c1cccc2c(Cl)cccc12 [W-7]
membrane binding and surface potential [6]: directly bind to membrane and alter the electrostatic surface potential

association with CaM in 15% POPS liposomes (CaM [1]): does not associate
effect of calcium on interaction with CaM (I-CaM; CLS in POPC liposomes, CaCl2 versus EDTA): independent of calcium ion
solubility in water / aqueous solutions (Solubility): not soluble in aqueous solutions
Compound: KLDKSFSMIKEGDYNPLFIPVAVMVTAFSGLAFIIWLARRLKKGKKSKRSMNDPY [CLS]
quenching of Trp315 fluorescence by I-CaM (I-CaM; unlabeled CLS in 15% POPS liposomes, pH 7.4): did not produce a significant quenching of Trp315 fluorescence
location of cytoplasmic domain relative to membrane surface (Collisional fluorescence; POPC liposomes with 0–15% POPS, 20 °C): located closer to the surface of membranes that have higher concentrations of negatively charged lipids
secondary structure by CD ([7]; POPC and 15% POPS liposomes, minima at 208 and 222 nm): characteristic of the α-helical secondary structure
α-helical content in 15% POPS versus POPC liposome ([7]; ellipticity at 222 nm): less α-helical secondary structure in the 15% POPS liposome than in the POPC liposome
interaction with CaM (summary) (CaM [8]): undetectable; also recorded: fails to bind
